The values below come from ChEMBL document CHEMBL4393666, “Synthesis and Anti-HCV Activities of 4'-Fluoro-2'-Substituted Uridine Triphosphates and Nucleotide Prodrugs: Discovery of 4'-Fluoro-2'- C-methyluridine 5'-Phosphoramidate Prodrug (AL-335) for the Treatment of Hepatitis C Infection” (J Med Chem, 2019).

Data set [1] relates to Hepatitis C virus. Put plainly: Antiviral activity against HCV genotype 4a subgenomic replicon expressing NS5B measured after 3 days by bright-glo luciferase reporter gene assay. The data set is classed as functional, organism-based, Hepacivirus hominis. As to conditions: subtype 4a, 72 h. The method in brief: (§1)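 Chimeric replicons carrying the NS5B of each genotype (1a H77, 1b Con1, 2b ADQ73660, 3a NZL1, 4a ABD75829). Firefly luciferase is driven by the poliovirus IRES and the HCV nonstructural genes by the EMCV IRES. Transiently transfected into Lunet cells, 10,000 cells/well. 3-fold serial dilutions, 0.5% DMSO final, 3 days. Read-out: firefly luciferase (Bright-Glo).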
(In general: Replicon systems follow genome replication, usually without infectious particles.)

A short description of data set [2]: Cytotoxicity against human A549 cells treated for 8 days measured post-last dose by Celltiter-glo luminescent assay. The data set is classed as cell-based. The method in brief: (§2)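 Cells at 1×10^5/well on collagen I, first kept 8 days in recommended medium without drug. Then compound exposure for 8 days, refed every other day. Viability by CellTiter-Glo luminescence; CC50 by curve fitting.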
Background: In ATP-based viability assays light output follows the ATP content of the culture.

Data set [3] concerns Hepatitis C virus. Put plainly: Antiviral activity against HCV genotype 3a NZL1 subgenomic replicon expressing NS5B measured after 3 days by bright-glo luciferase reporter gene assay. The data set is classed as functional, organism-based, Hepacivirus hominis. As to conditions: subtype 3a NZL1, 72 h. The method in brief: as §1
Data set [4] is described as follows: Drug metabolism in Beagle dog liver assessed as 2a-TP level at 9.87 mg/kg, po administered as single dose measured at 24 hrs by LC-MS/MS analysis. The data set is classed as ADME, organism-based, Canis lupus familiaris. As to conditions: in vivo. The method in brief:
(§3)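 Male non-naïve beagle dogs fasted overnight, single oral dose of 9.87 mg/kg (5 mg/kg parent nucleoside equivalent) as a solution in 40% PEG400/water. Liver extracts analysed for NTP by LC-MS/MS against liver-homogenate calibrants. N=2 at 4 h, N=3 at 12 and 24 h.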

In data set [5] the test system is Hepatitis C virus. Put plainly: Antiviral activity against HCV genotype 1 infected in human assessed as reduction in viral infection at 800 mg, qd measured after 6 weeks in presence of odalasvir/simeprevir relative to control. The data set is classed as functional, Hepacivirus hominis. Further details: scale not given: the % may be the effect or the level left.

The subject of data set [6] is Hepatitis C virus. Put plainly: Antiviral activity against HCV genotype 2b subgenomic replicon expressing NS5B measured after 3 days by bright-glo luciferase reporter gene assay. As to conditions: subtype 2b, 72 h. Type of data set: functional, organism-based, Hepacivirus hominis. In outline:
as §1

A short description of data set [7]: Drug metabolism in Beagle dog liver assessed as 2a-TP level at 9.87 mg/kg, po administered as single dose measured at 4 hrs by LC-MS/MS analysis. As to conditions: in vivo. The data set is classed as ADME, organism-based, Canis lupus familiaris. The method in brief:
as §3

Data set [8] in a line: Cytotoxicity against human HuH7 cells infected with HCV con1 subgenomic replicon assessed as reduction in cell viability measured after 3 days by CellTiter-blue cell viability assay. Type of data set: cell-based, Huh-7. The method in brief: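 Con1 replicon Huh-7 cells treated as for the replicon assay (DMEM, 2% FBS, 0.5% DMSO, no G418, 37°C) for 3 days. Viability by CellTiter-Blue; CC50 by curve fitting.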

Data set [9] in a line: Drug metabolism in Beagle dog liver assessed as 2a-TP level at 9.87 mg/kg, po administered as single dose measured at 12 hrs by LC-MS/MS analysis. As to conditions: in vivo. Type of data set: ADME, organism-based, Canis lupus familiaris. In outline:
as §3

The subject of data set [10] is Hepatitis C virus. Put plainly: Antiviral activity against HCV genotype 1a H77 expressing NS5B measured after 3 days by bright-glo luciferase reporter gene assay. The data set is classed as functional, organism-based, Hepacivirus hominis. As to conditions: subtype 1a H77, 72 h. In outline:
as §1
A general note: Reporter assays use an easily measured gene product as a stand-in for the process of interest.

The subject of data set [11] is Hepatitis C virus. Put plainly: Antiviral activity against HCV genotype 1b con1 subgenomic replicon expressing NS5B measured after 3 days by bright-glo luciferase reporter gene assay. The data set is classed as functional, organism-based, Hepacivirus hominis. As to conditions: subtype 1b con1, 72 h. In outline:
as §1

The subject of data set [12] is Hepatitis C virus. Nature of the data set: Antiviral activity against HCV con1 subgenomic replicon infected in human HuH7 cells assessed as reduction in viral RNA replication by qRT-PCR analysis. Type of data set: functional, organism-based, Hepacivirus hominis. As to conditions: isolate Con1, Huh-7. The method in brief: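 Con1 subgenomic replicon Huh-7 cells (neomycin selection, kept in DMEM/10% FBS with 0.25 mg/ml G418) treated with compounds in DMEM, 2% FBS, 0.5% DMSO, no G418, at 37°C. Total RNA extracted; HCV RNA copy number by multiplex Taqman QRT-PCR. EC50/EC90 by 4-parameter curve fit; EC50 is the mean of ≥2 independent runs.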

The nature of data set [13]: Cytotoxicity against human HuH7 cells treated for 8 days measured post-last dose by Celltiter-glo luminescent assay. The data set is classed as cell-based, Huh-7. The method in brief:
as §2

Data set [14] is described as follows: Drug metabolism in human primary hepatocytes assessed as 2a-TP formation at 10 uM after 6 to 24 hrs by LC-MS/MS analysis.
The nature of data set [15]: Drug metabolism in human primary hepatocytes assessed as 2a-TP formation after 24 hrs by LC-MS/MS analysis.
Data set [16] can be described thus: Cytotoxicity against human MT4 cells treated for 8 days measured post-last dose by Celltiter-glo luminescent assay. Type of data set: cell-based. The method in brief:
as §2

Data set [17] in a line: Drug metabolism in human HuH7 cells assessed as 2a-TP formation per million cells at 50 uM after 24 hrs by LC-MS/MS analysis. As to conditions: huh-7, 24 h. Type of data set: ADME, cell-based. The method in brief: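 Huh-7 cells in 6-well plates, DMEM with 10% FBS and G418, incubated with compound at 50 μM extracellular for 24 h at 37°C, 5% CO2. Washed with cold 0.9% NaCl, lysed in 70% methanol. Intracellular NTP by LC-MS/MS against cell-matrix calibrants, internal standard N6-benzoyladenine; expressed per million cells.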

The nature of data set [18]: Drug metabolism in human hepatocytes assessed as 2a-TP formation per million cells at 50 uM after 24 hrs by LC-MS/MS analysis. Type of data set: ADME, cell-based, Hepatocyte. In outline:
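Primary human hepatocytes, 1.5-2 million cells/well, in Williams E medium, acclimated >18 h. Incubated with compound at 50 μM extracellular for 24 h at 37°C, 5% CO2. Washed with cold saline, methanol/water lysis, NTP measured by LC-MS/MS per million cells.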

Data set [19] is described as follows: Cytotoxicity against human HepG2 cells treated for 8 days measured post-last dose by Celltiter-glo luminescent assay. The data set is classed as cell-based. In outline: as §2
The nature of data set [20]: Cytotoxicity against human HeLa cells treated for 8 days measured post-last dose by Celltiter-glo luminescent assay. Type of data set: cell-based. The method in brief:
as §2

Data set [21] can be described thus: Cytotoxicity against human U937 cells treated for 8 days measured post-last dose by Celltiter-glo luminescent assay. Type of data set: cell-based, U-937. In outline:
as §2

Data set [22] can be described thus: Half life in human hepatocytes assessed as 2a-TP level at 50 uM treated for 24 hrs followed by compound washout by LC-MS/MS analysis. The data set is classed as ADME, cell-based, Hepatocyte. In outline: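 Primary human hepatocytes loaded with prodrug at 50 μM for 24 h at 37°C. Medium then replaced with blank medium; samples at 0, 3, 6, 10, 24 and 48 h. NTP by LC-MS/MS; half-life from first-order decay; n=3.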

What is called EC50 is the concentration at which the effect is half-maximal. What is called CC50 is the concentration giving 50% cytotoxicity. `CC(C)OC(=O)[C@H](C)N[P@](=O)(OC[C@@]1(F)O[C@@H](n2ccc(=O)[nH]c2=O)[C@](C)(O)[C@@H]1O)Oc1ccccc1` [ADAFOSBUVIR]: the half-maximal effective concentration (EC50) in the data set with Hepatitis C virus [1] was 60 nM; with Hepatitis C virus [3] it was 60 nM; with Hepatitis C virus [6], 40 nM; with Hepatitis C virus [10], 60 nM; in the data set with Hepatitis C virus [11], 40 nM; with Hepatitis C virus [12], 70 nM. The CC50 at 192 h is over 100000 nM in data set [2]; 96100 nM in [13]; over 100000 nM in [16]; over 100000 nM in data set [19]; over 100000 nM in data set [20]; over 100000 nM in [21]. For the same compound, the Drug metabolism is 29.991 µM in data set [4]; 23.19 µM in [7]; 35.222 µM in [9]; “Metabolite_Detected” in [14]; “Dose-dependent effect” in data set [15]; 5695 pmol in [17]. The Drug metabolism in data set [18] is given as 3540 pmol. For the same compound, the Activity in the data set on Hepatitis C virus [5] is 100%. For the same compound, the cytotoxic concentration (CC50) at 72 h in [8] is over 99000 nM.
Take `CC(C)OC(=O)[C@H](C)NP(=O)(OC[C@@]1(F)O[C@@H](n2ccc(=O)[nH]c2=O)[C@](C)(O)[C@@H]1O)Oc1ccccc1` (some centres undefined): in data set [8], the CC50 at 72 h is over 100000 nM. Besides, in the data set with Hepatitis C virus [12], the EC50 amounted to 110 nM. Also, the t1/2 in data set [22] was 30.1 h.
